# According to article PMC3281520 (Nature chemical biology, 2012):
# Tests used:
# [1] = biological target: T1, ProRS (amino acids 998–1513 of human EPRS) (Homo sapiens, UniProt P07814); experiment: [3H]-HFol binding to immobilized ProRS
# T1 sequence (P07814 998-1512 limits assumed): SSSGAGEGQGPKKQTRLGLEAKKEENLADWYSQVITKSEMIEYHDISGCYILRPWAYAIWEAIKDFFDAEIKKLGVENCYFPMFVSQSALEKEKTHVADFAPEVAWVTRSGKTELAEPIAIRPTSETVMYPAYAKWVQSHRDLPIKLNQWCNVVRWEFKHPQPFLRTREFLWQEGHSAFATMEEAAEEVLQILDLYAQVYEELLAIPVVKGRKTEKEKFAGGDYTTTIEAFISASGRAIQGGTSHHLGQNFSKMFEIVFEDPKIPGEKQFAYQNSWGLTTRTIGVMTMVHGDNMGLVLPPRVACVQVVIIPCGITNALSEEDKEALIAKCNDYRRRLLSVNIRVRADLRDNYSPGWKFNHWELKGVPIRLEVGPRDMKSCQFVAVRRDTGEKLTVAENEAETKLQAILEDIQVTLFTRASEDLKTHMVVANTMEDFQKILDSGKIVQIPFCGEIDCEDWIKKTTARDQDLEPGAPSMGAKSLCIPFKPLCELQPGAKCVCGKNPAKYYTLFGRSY
# Method in brief: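 His6-tagged human EPRS prolyl-tRNA synthetase domain, expressed in E. coli, immobilized on Ni-NTA beads. Beads washed twice in ice-cold buffer; bound counts by scintillation, with beads given tag-free E. coli extract as background.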
# [2] = system: primary murine CD4+ CD25− T cells; experiment: Th17 cell differentiation; assay type: cell-based, mouse
# Method in brief: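 CD4+ CD25− T cells from spleens and peripheral lymph nodes of wild-type C57B/6 mice, TCR-activated under Th17-polarizing conditions with test compound and amino acid supplements: 10x EAA or NEAA mixes, or single amino acids at 1 mM. Day 4 restimulation with PMA 10 nM, ionomycin and brefeldin A for 4–5 h. Intracellular cytokine staining, flow cytometry; % IL-17+ IFNγ− cells, triplicate wells, SD.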
# AAR pathway in MEFs = experiment: AAR pathway activation in MEFs; assay type: cell-based, mouse; settings: 2 hours (Fig. 5a); for stimulation of GCN2 phosphorylation in the presence of proline: 2 mM proline
# Method in brief: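 MEFs grown in 10% FCS/DMEM, then exposed to test compound with or without 2 mM proline for 2 h. Lysis was in RIPA with 5 mM EDTA, phosphatase and protease inhibitors. Western blot for total GCN2 and Thr898-phospho-GCN2; three separate experiments. For CHOP: 50 nM test compound ± 2 mM proline, lysis 6 h later, CHOP Western blot with cytoplasmic actin as loading control.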
# [3] = system: translation in rabbit reticulocyte lysate (RRL); experiment: Cell free in vitro translation in rabbit reticulocyte lysate; assay type: biochemical; settings: for effect on translation of luciferase RNA in RRL: cell free, luminescence assay (Fig. 2a, 2b); for translation of Nopropep (proline-free polypeptide) in RRL / translation of Propep (polypeptide with proline dipeptide) in RRL: inhibitor 1 μM, anti-myc Western blot (Fig. 2c)
# Method in brief: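 Rabbit reticulocyte lysate per kit instructions, standard amino acid mix diluted 5-fold; sometimes preincubated at 30 degrees with another RNA to deplete endogenous charged tRNAs. Luciferase mRNA translation read by luciferase luminescence. Rescue with amino acid mixtures or single amino acids at 1 mM each; triplicates, SD. Myc-tagged peptides ± proline dipeptide: inhibitors 1 μM, proline 1 mM, anti-myc Western blot.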
# [4] = Intracellular HF levels by anti-HF ELISA; assay type: in vitro ADME, mouse; settings: MEFs, 2 mM proline, 2 hours (Supplementary Fig. 11)
# [5] = system: mouse embryo fibroblasts (MEFs); experiment: ECM gene expression and protein production in fibroblasts; assay type: cell-based
# Method in brief: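 MEFs in 10% FCS/DMEM were treated with 50 nM test compound and/or 2 mM proline. Exposure was 4 h for CHOP and S100A4 and 24 h for Col1A1 and Col1A2. mRNA by quantitative RT-PCR, normalised to TBP, relative to untreated. Triplicate determinations from triplicate plates; two-tailed Student's t test for compound alone versus compound plus proline.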
# [6] = system: prolyl-tRNA charging in the RRL system; experiment: tRNA charging in RRL; assay type: biochemical, rabbit; settings: doses comparable to those that inhibit translation (Fig. 2d)
# Method in brief: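 Rabbit reticulocyte lysate incubated with 1 μCi 14C-proline or 35S-methionine, added bovine tRNA and 2 μM puromycin to block use of charged tRNA in translation, with or without test compound. Total tRNA then extracted with a small-RNA isolation kit. Radioactivity in tRNA measured by liquid scintillation counting; triplicates, SD.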
# [7] = biological target: prolyl tRNA synthetase domain of human EPRS (ProRS) (Homo sapiens, UniProt P07814); experiment: Assay of ProRS activity; assay type: biochemical
# mTORC1 signaling = mTORC1 signaling in T cells and fibroblasts; assay type: cell-based, mouse; settings: 100 nM HF in MEFs (Supplementary Fig. 10)
smiles,measurement,setting,value
"C[C@H](N)C(=O)NS(=O)(=O)OC[C@H]1O[C@@H](n2cnc3c(N)ncnc32)[C@H](O)[C@@H]1O [AlaSAd, alanyl sulfamoyl adenosine]",inhibition of binding of [3H]-HFol to ProRS at 50 nM,[1]; 50 nM (Fig. 4a),partially inhibited
"C[C@@H]1C[C@H](C)C[C@H](C)[C@@H](O)CC(=O)O[C@H]([C@@H]2CCC[C@H]2C(=O)O)C/C=C/C=C(/C#N)[C@H](O)[C@@H](C)C1 [Borrelidin, borrelidin]",Th17 cell differentiation,"[2]; Th17 polarizing conditions, borrelidin 6 nM (Supplementary Fig. 13)",inhibited
same,effects on Th17 differentiation on addition of excess cognate amino acid,[2]; threonine 1 mM (Fig. 6b),reversed
"O=C(C[C@H]1NCCC[C@@H]1O)Cn1cnc2ccccc2c1=O [FF, febrifugine]",stimulation of GCN2 phosphorylation in the presence of proline,AAR pathway in MEFs,abrogated
same,GCN2 phosphorylation in fibroblasts,AAR pathway in MEFs,stimulation
same,effect on translation of luciferase RNA in RRL,[3],inhibited
same,translation of Nopropep (proline-free polypeptide) in RRL,[3],no effect
same,translation of Propep (polypeptide with proline dipeptide) in RRL,[3],prevent translation
"O=C(CC1NCCCC1O)Cn1cnc2cc(Br)c(Cl)cc2c1=O (stereo not shown) [HF, halofuginone]",Th17 differentiation in HF-treated T cells with individual amino acid supplement,"[2]; 10 nM HF, proline 1 mM, only proline effective (Fig. 6a)",rescued
same,stimulation of GCN2 phosphorylation in the presence of proline,AAR pathway in MEFs,abrogated
same,GCN2 phosphorylation in fibroblasts,AAR pathway in MEFs,stimulation
same,effect on translation of luciferase RNA in RRL,[3],inhibited
same,translation of Nopropep (proline-free polypeptide) in RRL,[3],no effect
same,translation of Propep (polypeptide with proline dipeptide) in RRL,[3],prevent translation
same,"translation inhibited by HF, after supplementation of RRL with excess amino acids","[3]; proline 1 mM, only proline is effective (Fig. 2a)",restores
same,intracellular accumulation of HF on proline addition,[4],not affected
same,inhibition of ECM proteins in the presence of proline,[5]; 2 mM proline in the media (Supplementary Fig. 15),reversed
same,production of secreted Type I procollagen and of fibronectin,[5]; 24 hours treatment (Fig. 6d),dramatically inhibited
same,expression of mRNA encoding CHOP,"[5]; MEFs, HF 50 nM, 4 hours (Fig. 6c)",stimulated
same,"mRNA levels of Col1A1, Col1A2, and S100A4","[5]; MEFs, HF 50 nM, 4 hours (S100A4) or 24 hours (Col1A1, Col1A2), restored by proline (Fig. 6c)",inhibits
same,35S-methionine incorporation into total protein,[5]; doses that inhibit ECM protein production (Fig. 6d),did not significantly change
same,incorporation of 14C-Pro into tRNA,[6],inhibited
same,competition of [3H]-HFol binding to ProRS,[1]; Fig. 3a,competed
same,Ki,[7],0.0183 µM
same,inhibition of mTORC1 signaling,mTORC1 signaling,without concomitant inhibition
